# Measured values as given in ChEMBL document CHEMBL4513216, “Probing the Open Global Health Chemical Diversity Library for Multistage-Active Starting Points for Next-Generation Antimalarials” (ACS Infect Dis, 2020).
# Assay: Toxicity liver stage against HepG2, at 10uM
# Type: cell-based
# Design: test concentration 10 uM, cell line HepG2-A16-CD81EGFP
# Details: human, HepG2-A16-CD81EGFP cells; read-out: INHIBITION
# Method in brief: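 Uninfected HepG2-A16-CD81EGFP cells, 3 × 10^3 per well, 1536-well, plated on prespotted compound at 10 μM final, parasite-free screening media added to match infected plates; puromycin 10 μM positive, DMSO 0.5% negative; run in parallel with 48 h PbLuc assay at 37 °C, 5% CO2; viability by CellTiter-Glo luminescence, normalized to controls.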
row,Structure (SMILES),cytotoxicity at 10 µM [%]
1,O=S(=O)(NC[C@H]1C[C@@H]2CCN1C[C@@H]2CN1CCCC1)c1ccc(Cl)cc1,-4.38
2,COC(=O)[C@@H]1Cc2ncn(C)c2CN1S(=O)(=O)c1ccc(OC)cc1,-4.13
3,O=C(NCCCO)c1cc(-c2ccc3c(c2)CCO3)n[nH]1,-4.24
4,CC(C)C1SCC(=O)Nc2c1cnn2C(C)C (stereo not given),4
5,Cc1ccccc1-n1ncc2c(=O)n(CCN3CCCCC3)cnc21,-8.47
6,O=C1CCC2(CCN(S(=O)(=O)c3ccccc3)CC2)N1CC1CC1,3.41
7,Cc1ccc(C(=O)N2CCC3(CC2)CC(NC(=O)C(C)C)CO3)cc1 (stereo not given),-1.89
8,COCCN1C(=O)CCC12CCN(C(=O)CNC(C)=O)CC2,3.47
9,Cc1ccc(N2CC3(CCN(S(=O)(=O)C4CC4)C3)C2)nn1,10.6
10,CN1CCCc2sc(C(=O)NC3CC3)nc21,-149
11,O=S(=O)(C1CC1)N1CCCC2(COCCN(c3nncs3)C2)C1 (stereo not given),5.22
12,CCOC(=O)CN1C[C@@H]2OCCN(c3ncc(F)cn3)[C@@H]2C1,20.2
13,O=C1NC(c2ccccc2)=N[C@@]12CC[C@@H]1CN(Cc3nccs3)C[C@@H]12,6.37
14,CCC1=N[C@@]2(CC[C@@H]3CN(S(=O)(=O)CC(C)C)C[C@@H]32)C(=O)N1CC,0.167
15,Cc1nc(CN2CCO[C@H]3CN(C(=O)c4cccn4C)C[C@H]32)cs1,-136
16,COc1ccc(C2OC(COc3ccccc3Br)=NN2C(C)=O)cc1 (stereo not given),3.56
17,O=C(NCc1ccco1)[C@H]1C[C@H]2OCC[C@H]2N(S(=O)(=O)C2CC2)C1,-1.48
18,COCCC(=O)N1CCN(C)c2ncccc2C1,-8.28
19,Cn1cc(-c2cnc(N3CCCC3)nc2)cc1C(=O)O,-16.3
20,Cc1cccc(CNC(=O)CC2CCN(C(=O)C(C)C)CC2)n1,7.45
21,COCC(=O)N1CCC(c2cc(-c3ccc(OC)cc3)n[nH]2)C1 (stereo not given),-10.3
22,CNc1cccc(C2CN(C(=O)CNS(C)(=O)=O)CCO2)n1 (stereo not given),-2.24

row,Structure (SMILES),cytotoxicity at 10 µM [%]
1,Cc1ncncc1C(=O)N1CCOC(C)(C(=O)NC2CCCC2)C1 (stereo not given),-36.4
2,CS(=O)(=O)N1CCCC1c1cccc(Cc2ccccc2F)n1 (stereo not given),-13.2
3,CC(=O)Nc1cc(C(C)(C)C)sc1C#N,10.3
4,CSCC(CCO)Nc1nc(C(F)F)nc2ccccc12 (stereo not given),-5.52
5,Cc1nc(C(C)C)sc1C(=O)N1CCC(C(N)=O)CC1,1.68
6,Cc1cc(C(=O)Nc2ccc(OCCN3CCN(C)CC3)cc2)[nH]n1,-2.51
7,O=C(NCCNc1ncccn1)c1ccc(OCc2ccccc2)nc1,17
8,CC(C1CC1)N(C)Cc1nnc(-c2ccc(Br)s2)o1 (stereo not given),-11.2
9,Cc1ccc(CN2CCC(CNC(=O)Cn3cncn3)CC2)cc1,1.22
10,CCN1CC(COC(=O)c2ccccc2Cl)CC1=O (stereo not given),-1.54
11,CC(C)COCCNC(=O)NC1CCCN(c2cnn(C)c2)C1 (stereo not given),9.39
12,O=C(NCc1nncn1C1CC1)C1(c2ccccc2)CCOCC1,3.31
13,CN(Cc1cc(Br)cn1C)C(=O)c1cc(Cl)ccn1,-11
14,O=C(Nc1ccccc1F)N(CCO)CCOCC(F)(F)F,1.1
15,CC(C(=O)N1CCN(c2ccc(F)cc2)CC1)n1ccnc1 (stereo not given),1.05
16,COC(=O)CCNC(=O)c1ccc(NC(=O)N(C)CC(C)C)cc1,9.13
17,CC(C)C(=O)NCc1ccccc1NS(=O)(=O)c1ccccc1,9.05
18,Cc1ccc(O)c(C(=O)N2CCC(CNC(=O)OC(C)(C)C)C2)c1 (stereo not given),16.4
19,O=C(CN1CCOC(c2ccccc2C(F)(F)F)C1)NC1CC1 (stereo not given),3.02
20,O=C(NCCNS(=O)(=O)c1ccc2c(c1)CCC2)c1ccccc1,9.36
21,CC(C)=CCNC1CCCN(c2ccc(C)nn2)C1 (stereo not given),5.23
22,CCc1nc(CNC(=O)Nc2nc(COC)cs2)cs1,-0.67

row,Structure (SMILES),cytotoxicity at 10 µM [%]
1,Cc1ccc(C)c(CC(=O)Nc2cnccc2SCCCO)c1,21.2
2,NS(=O)(=O)CCN1CCOC(c2ccc(Cl)cc2)C1 (stereo not given),-0.317
3,CNC(=O)c1ccc(OC)c(NCc2noc(-c3ccsc3)n2)c1,0.736
4,COCCN1CCN(CC(=O)N(C)Cc2ccccc2)CC1C (stereo not given),-144
5,O=C(Nc1cc(-c2ccccc2)on1)N1CC[C@H](O)C1,4.98
6,Nc1nccnc1C(=O)N(Cc1ccco1)CC1CCCO1 (stereo not given),8.13
7,Cc1occc1C(=O)N1CCC(C(O)c2ccc(Cl)cc2)CC1 (stereo not given),-0.342
8,CNC(=O)c1csc(-c2ccoc2)n1,-5.64
9,Cc1cccc(NC(=O)NC2CCN(C3CCOC3)CC2)c1 (stereo not given),4.24
10,Cc1cccc(C)c1OCCCN1CCC(n2cncn2)CC1,-24.3
11,CNC(=O)NC(=O)CCSCc1cc(Cl)cc2cccnc12,-8.06
12,Cc1ccccc1CS(=O)(=O)CC(=O)N(C)Cc1ccccc1F,-0.969
13,N#Cc1ccc(N2CCN(c3nccs3)CC2)nc1,31
14,CC1CCC(NS(=O)(=O)CC(=O)Nc2ccccc2N2CCCC2)CC1 (stereo not given),3.75
15,CC(C(N)=O)N(C)CCCc1cc(-c2ccc(F)cc2)n(C)n1 (stereo not given),-4.87
16,CCC[C@@H](NC(N)=O)C(=O)N1Cc2ccccc2-c2ccccc2C1,5.17
17,CN(CC(F)F)C(=O)c1cn(-c2ccc(Br)cc2)cn1,1.73
18,CCc1ncc(C(=O)NCCNC(=O)Cc2ccc(F)cc2)s1,-2.57
19,Cc1cccc(NC(=O)c2sccc2C)n1,-1.45
20,Cc1noc(C)c1CN1CCn2cc(CN3CCOCC3)nc2C1,4.71
21,CCn1c(Cn2cccn2)nnc1C1CCN(Cc2ccc(C)o2)CC1,-1.14
22,Cc1cc(C)cc(CN2CCN(C(=O)C3CCC3)[C@@H]3CS(=O)(=O)C[C@@H]32)c1,-1.38

row,Structure (SMILES),cytotoxicity at 10 µM [%]
1,Cc1ccsc1-c1nnc(SCC(=O)O)n1C(C)c1ccccc1 (stereo not given),-4.65
2,Cc1cc(C)c2c(N(C)CC3COCCO3)ncnc2n1 (stereo not given),-133
3,CCSc1ncc(CN2CCN(c3nc(C)cnc3C)CC2)cn1,5.84
4,Cc1ccsc1CN(CCN(C)C)C(=O)c1ccc(C#N)nc1,-120
5,Cc1ncsc1CCN(C)C(=O)CCc1nc2cccnc2n1C,-149
6,O=C(Nc1ccccc1OCCc1ccccn1)N1CC[C@@H](O)C1,4.4
7,Cc1nc(N)nc(C)c1CC(=O)N1CCCN(CC2CC2)C(C(C)C)C1 (stereo not given),-142
8,COc1nccc(N2CC[C@@H](N3CCC(O)CC3)[C@H](O)C2)c1C#N,-152
9,c1ccc(Cc2nc(C3CC3)nn2-c2ccc3c(c2)OCCO3)nc1,2.6
10,O=C1CCC2(CCN(CC[C@@H](O)c3ccccc3)CC2)CN1CC1CC1,4.51
11,CCOc1cccc(CN2CCCC(Nc3ccc(F)cc3)C2)c1O (stereo not given),-8.93
12,c1ncn(Cc2nnc(C3CCN(C4CCOCC4)CC3)n2C2CC2)n1,-3.51
13,COCc1noc(CNc2nc(C3CCCC3)nc3c2CCNCC3)n1,0.0228
14,CCCOCCCNc1nccc(-c2cn(C)nc2C)n1,-10.5
15,Cn1nccc1CNC(=O)CCn1nc(C(F)(F)F)cc1C1CC1,-8.74
16,COc1ccc(CN2CCC3(CC(Nc4ccncn4)C3)C2)c(OC)c1 (stereo not given),2.43
17,O=C(CCOc1cccc(F)c1)N1CCCC1Cn1cccn1 (stereo not given),-5.7
18,Cc1csc(N2CCCN(C(=O)Cn3cncn3)CC2)n1,-3.27
19,Cc1ccc(NC(=O)C2CSCN2C(=O)c2cnsn2)c(C)c1 (stereo not given),-0.955
20,Cn1cc(CC2CCN(C(=O)NCc3cccc(C(N)=O)c3)C2)cn1 (stereo not given),-4.25
21,Cc1noc2ncc(C(=O)NCC3CCS(=O)(=O)C3)cc12 (stereo not given),-18.9
22,Cc1noc(C)c1C(=O)N1CCCC1c1c(C)nn(C)c1C (stereo not given),-5.68

row,Structure (SMILES),cytotoxicity at 10 µM [%]
1,c1ccc(OCCNC2CCCN(Cc3noc(C4CC4)n3)C2)cc1 (stereo not given),-13.6
2,Clc1cccc(Cl)c1-c1nnc(CNCCn2cccn2)o1,-6.46
3,CC(C)NC(=O)c1cc(Br)c2c(c1)OCCO2,-13.3
4,COc1c(C2CCCN2C(=O)c2ccc(C#N)c(C)n2)c(C)nn1C (stereo not given),-8.45
5,CC(C)CCCNC(=O)Nc1ccc(C(N)=O)c(Cl)c1,4.69
6,CC(NC(=O)NCc1ccccc1Cl)c1ccccn1 (stereo not given),-11.1
7,O=C(CCCOc1cccc(F)c1)N1CCCC(n2cncn2)C1 (stereo not given),-13.2
8,CCN(Cc1ccccc1)Cc1nc2c(cnn2C)c(=O)[nH]1,2.86
9,O=C(NCCCn1cccn1)NCC(c1ccco1)N1CCCC1 (stereo not given),-13.3
10,CCn1c(C)nnc1CN(C)C1CCN(CCS(=O)(=O)CC)C1 (stereo not given),-1.17
11,CC(=O)NC1CCCN(C(=O)NCc2cccnc2)C1 (stereo not given),-10.5
12,Cc1noc(C2CCCN(C(=O)c3cc(Cl)ccc3F)C2)n1 (stereo not given),2.66
13,O=C(NCC1CC1)c1nc2c(o1)CN(CC1CC1)C2,-147
14,CCOCC1c2c(cnn2C)CCN1C(=O)c1ccncn1 (stereo not given),-141
15,OC(CN1CCN(Cc2ccc(F)c(F)c2)CC1)C1CC1 (stereo not given),-22.2
16,O=S(=O)(C1CC1)N1CCC[C@]2(C[C@@H](Oc3ccccn3)CO2)C1,-144
17,CS(=O)(=O)N1CCC2(CC1)COC(COc1cccnc1)C2 (stereo not given),7.61
18,O=C(Nc1ccccc1)C1CN(Cc2ccco2)CC12CCOCC2 (stereo not given),-3.2
19,CCN(CC)c1ncnc2c1CCN(C(=O)Cc1ccccn1)CC2,3.13
20,CNC(=O)[C@H]1C[C@H]2OCC[C@H]2N(CCOc2ccc(Cl)cc2)C1,-104
21,Cc1cccc(CN2CCO[C@H]3[C@H](Oc4ccccn4)CC[C@@H]32)n1,-4.65
22,c1cncc(CN2CC[C@@H]3O[C@H](COCCN4CCCC4)CC[C@@H]32)c1,-156
